Data reported in ChEMBL document CHEMBL1773035, “SHAFTS: a hybrid approach for 3D molecular similarity calculation. 2. Prospective case study in the discovery of diverse p90 ribosomal S6 protein kinase 2 inhibitors to suppress cell migration” (J Med Chem, 2011).

How the values were obtained:
[1] = molecular target: Glycogen synthase kinase-3 alpha (Homo sapiens) (UniProt P49840); assay: Inhibition of GSK3alpha at 10 uM
Outline: (§1)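 Serine/threonine kinase profiling by an outside contract service following manufacturer protocols, ATP at Km for each enzyme; percent inhibition at 10 μM.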

[2] = molecular target: Mitogen-activated protein kinase 9 (Homo sapiens) (UniProt P45984); assay: Inhibition of JNK2 at 10 uM; outline: as §1
[3] = molecular target: Ephrin type-A receptor 2 (Homo sapiens) (UniProt P29317); assay: Inhibition of EPHA2 at 10 uM by ELISA based method
Outline: (§2)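 Tyrosine kinase profiling by ELISA-based method, ATP at Km for each enzyme; percent inhibition at 10 μM, mean of at least two independent tests.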

[4] = molecular target: Mitogen-activated protein kinase 14 (Homo sapiens) (UniProt Q16539); assay: Inhibition of p38alpha at 10 uM; outline: as §1
Sequence of Mitogen-activated protein kinase 14 (Homo sapiens) (Q16539 whole entry): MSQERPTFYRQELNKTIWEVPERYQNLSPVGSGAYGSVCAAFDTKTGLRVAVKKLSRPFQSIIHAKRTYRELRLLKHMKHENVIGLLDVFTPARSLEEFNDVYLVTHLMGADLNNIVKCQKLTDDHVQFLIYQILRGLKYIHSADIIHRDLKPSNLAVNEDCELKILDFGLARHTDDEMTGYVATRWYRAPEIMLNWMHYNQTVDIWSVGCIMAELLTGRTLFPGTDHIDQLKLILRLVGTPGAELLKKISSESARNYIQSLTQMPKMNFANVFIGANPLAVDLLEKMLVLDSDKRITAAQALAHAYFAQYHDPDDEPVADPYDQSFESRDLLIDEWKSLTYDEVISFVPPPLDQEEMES

[5] = molecular target: Vascular endothelial growth factor receptor 1 (Homo sapiens) (UniProt P17948); assay: Inhibition of Flt1 at 10 uM by ELISA based method; outline: as §2
Sequence of Vascular endothelial growth factor receptor 1 (Homo sapiens) (P17948 whole entry): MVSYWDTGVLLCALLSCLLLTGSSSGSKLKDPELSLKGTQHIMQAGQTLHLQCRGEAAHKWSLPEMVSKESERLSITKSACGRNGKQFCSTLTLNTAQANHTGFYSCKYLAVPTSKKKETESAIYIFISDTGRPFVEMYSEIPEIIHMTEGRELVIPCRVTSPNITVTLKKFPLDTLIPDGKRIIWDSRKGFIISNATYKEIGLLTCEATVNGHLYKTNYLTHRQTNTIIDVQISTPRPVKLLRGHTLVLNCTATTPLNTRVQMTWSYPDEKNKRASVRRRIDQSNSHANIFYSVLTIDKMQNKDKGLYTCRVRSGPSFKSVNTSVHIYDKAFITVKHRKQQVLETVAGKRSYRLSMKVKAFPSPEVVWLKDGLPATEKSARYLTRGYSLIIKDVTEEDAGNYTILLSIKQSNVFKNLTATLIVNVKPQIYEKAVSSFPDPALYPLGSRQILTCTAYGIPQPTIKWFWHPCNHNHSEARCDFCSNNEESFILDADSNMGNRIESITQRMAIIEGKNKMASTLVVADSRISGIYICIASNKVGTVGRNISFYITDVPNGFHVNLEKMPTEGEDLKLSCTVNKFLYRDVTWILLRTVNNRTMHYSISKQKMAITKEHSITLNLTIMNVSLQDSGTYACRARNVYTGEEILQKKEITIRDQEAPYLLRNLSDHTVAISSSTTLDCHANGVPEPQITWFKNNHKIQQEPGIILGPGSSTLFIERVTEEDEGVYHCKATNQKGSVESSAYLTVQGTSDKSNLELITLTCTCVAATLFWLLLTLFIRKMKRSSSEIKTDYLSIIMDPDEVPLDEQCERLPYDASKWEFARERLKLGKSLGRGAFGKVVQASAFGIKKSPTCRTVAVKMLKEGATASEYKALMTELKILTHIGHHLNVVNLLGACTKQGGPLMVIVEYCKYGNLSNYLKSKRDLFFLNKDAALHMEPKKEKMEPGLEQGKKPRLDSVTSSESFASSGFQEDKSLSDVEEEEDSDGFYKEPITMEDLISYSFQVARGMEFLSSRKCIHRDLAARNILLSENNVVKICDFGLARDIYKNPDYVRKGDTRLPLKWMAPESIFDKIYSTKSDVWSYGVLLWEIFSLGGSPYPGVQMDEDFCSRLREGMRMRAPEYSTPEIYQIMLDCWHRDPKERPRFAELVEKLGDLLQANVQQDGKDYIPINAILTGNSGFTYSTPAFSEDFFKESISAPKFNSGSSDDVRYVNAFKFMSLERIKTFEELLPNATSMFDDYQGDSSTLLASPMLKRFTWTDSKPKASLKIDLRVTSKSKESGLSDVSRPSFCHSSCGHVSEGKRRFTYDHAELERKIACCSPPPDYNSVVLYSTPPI

[6] = molecular target: Platelet-derived growth factor receptor beta (Homo sapiens) (UniProt P09619); assay: Inhibition of PDGFRbeta at 10 uM by ELISA based method; outline: as §2
[7] = system: HCT-116; assay: Antiproliferative activity against human HCT116 cells over expressing RSK2 at 100 uM after 48 hrs by MTT assay; type: functional; conditions: HCT-116, 48 h
Outline: (§3)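 Formazan dissolved in DMSO, absorbance read at 570 nm. Inhibition = (1 − A570 compound/A570 control)×100. Screening concentration 100 μM (control 10 μM). IC50 from curves, ≥3 independent tests, attempted when inhibition at 100 μM exceeded 40%.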

[8] = molecular target: Proto-oncogene tyrosine-protein kinase receptor Ret (Homo sapiens) (UniProt P07949); assay: Inhibition of RET at 10 uM by ELISA based method; outline: as §2
Sequence of Proto-oncogene tyrosine-protein kinase receptor Ret (Homo sapiens) (P07949 whole entry): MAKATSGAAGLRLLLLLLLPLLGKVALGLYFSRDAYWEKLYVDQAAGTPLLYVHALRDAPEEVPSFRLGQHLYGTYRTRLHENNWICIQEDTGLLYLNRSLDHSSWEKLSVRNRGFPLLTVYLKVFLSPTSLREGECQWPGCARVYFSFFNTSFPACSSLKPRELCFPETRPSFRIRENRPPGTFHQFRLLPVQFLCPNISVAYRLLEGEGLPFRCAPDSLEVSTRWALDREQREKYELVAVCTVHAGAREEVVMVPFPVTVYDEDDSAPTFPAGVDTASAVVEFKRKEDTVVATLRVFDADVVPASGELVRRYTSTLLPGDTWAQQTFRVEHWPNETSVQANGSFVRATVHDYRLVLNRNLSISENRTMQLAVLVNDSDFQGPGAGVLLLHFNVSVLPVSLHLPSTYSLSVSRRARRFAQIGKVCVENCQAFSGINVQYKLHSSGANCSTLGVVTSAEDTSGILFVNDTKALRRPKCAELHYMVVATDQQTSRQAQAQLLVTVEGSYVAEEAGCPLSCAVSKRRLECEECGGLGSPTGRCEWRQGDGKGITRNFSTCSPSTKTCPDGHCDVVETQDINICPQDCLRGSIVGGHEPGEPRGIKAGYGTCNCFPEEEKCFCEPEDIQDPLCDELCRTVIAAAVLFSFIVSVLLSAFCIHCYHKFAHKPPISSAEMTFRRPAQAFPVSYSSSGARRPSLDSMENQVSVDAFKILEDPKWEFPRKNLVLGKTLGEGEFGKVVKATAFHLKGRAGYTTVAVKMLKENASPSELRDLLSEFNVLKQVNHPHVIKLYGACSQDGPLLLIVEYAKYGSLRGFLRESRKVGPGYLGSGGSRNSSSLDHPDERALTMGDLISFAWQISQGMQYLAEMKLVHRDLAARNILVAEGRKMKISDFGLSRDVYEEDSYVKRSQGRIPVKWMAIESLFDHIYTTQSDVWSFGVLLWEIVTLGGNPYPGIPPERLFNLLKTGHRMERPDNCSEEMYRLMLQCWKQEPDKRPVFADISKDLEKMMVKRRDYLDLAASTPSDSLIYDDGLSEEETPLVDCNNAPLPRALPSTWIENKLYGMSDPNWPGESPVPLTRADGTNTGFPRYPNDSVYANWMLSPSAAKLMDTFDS

[9] = system: HCT-116; assay: Antiproliferative activity against human HCT116 cells over expressing RSK2 after 48 hrs by MTT assay; type: functional, cell-based; conditions: HCT-116, 48 h; outline: as §3
[10] = molecular target: Fibroblast growth factor receptor 1 (Homo sapiens) (UniProt P11362); assay: Inhibition of FGFR1 at 10 uM by ELISA based method; outline: as §2
[11] = molecular target: Platelet-derived growth factor receptor alpha (Homo sapiens) (UniProt P16234); assay: Inhibition of PDGFRalpha at 10 uM by ELISA based method; outline: as §2
[12] = molecular target: T1, Ribosomal protein S6 kinase alpha-3 (Homo sapiens, UniProt P51812); assay: Inhibition of RSK2 after 60 mins
T1 sequence (P51812 whole entry): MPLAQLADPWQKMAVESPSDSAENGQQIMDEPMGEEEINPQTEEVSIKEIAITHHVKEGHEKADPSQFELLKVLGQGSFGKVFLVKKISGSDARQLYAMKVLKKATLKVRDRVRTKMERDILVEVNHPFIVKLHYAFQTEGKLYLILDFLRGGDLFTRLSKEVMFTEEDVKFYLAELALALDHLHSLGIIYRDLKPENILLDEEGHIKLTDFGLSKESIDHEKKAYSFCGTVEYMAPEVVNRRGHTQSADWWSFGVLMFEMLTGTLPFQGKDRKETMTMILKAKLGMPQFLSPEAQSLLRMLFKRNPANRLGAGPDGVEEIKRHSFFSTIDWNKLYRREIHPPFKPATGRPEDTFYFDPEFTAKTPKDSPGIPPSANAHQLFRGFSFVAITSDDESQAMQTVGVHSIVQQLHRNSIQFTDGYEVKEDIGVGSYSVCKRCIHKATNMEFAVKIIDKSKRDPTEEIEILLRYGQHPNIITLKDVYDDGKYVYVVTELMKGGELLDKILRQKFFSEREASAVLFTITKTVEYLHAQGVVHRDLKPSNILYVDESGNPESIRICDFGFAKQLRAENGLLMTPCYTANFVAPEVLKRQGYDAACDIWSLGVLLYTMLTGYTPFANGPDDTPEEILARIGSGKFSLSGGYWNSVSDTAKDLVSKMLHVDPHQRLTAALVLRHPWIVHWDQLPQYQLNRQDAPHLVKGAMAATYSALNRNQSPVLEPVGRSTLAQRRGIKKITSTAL
Outline: (§4)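 Recombinant RSK2 (20 ng) preincubated 20 min at room temperature with compound in HEPES pH 7.4 buffer (MgCl2, EGTA, Tween 20, BGG) with 25 μM S6 peptide; started with ATP (10 μM final), 60 min at room temperature. ADP Quest fluorescence read at ex 530/em 590 nm. IC50 from curves of ≥3 independent tests, measured when inhibition at 10 μM exceeded 30%.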

[13] = molecular target: Proto-oncogene tyrosine-protein kinase Src (Homo sapiens) (UniProt P12931); assay: Inhibition of c-Src at 10 uM by ELISA based method; outline: as §2
[14] = molecular target: 3-phosphoinositide-dependent protein kinase 1 (Homo sapiens) (UniProt O15530); assay: Inhibition of PDK1 at 10 uM
[15] = system: MDA-MB-231; assay: Antiproliferative activity against human MDA-MB-231 cells over expressing RSK2 after 48 hrs by MTT assay; type: functional, cell-based; conditions: MDA-MB-231, 48 h; outline: as §3
[16] = system: MCF7; assay: Antiproliferative activity against human MCF7 cells over expressing RSK2 after 48 hrs by MTT assay; type: functional, cell-based; conditions: MCF7, 48 h; outline: as §3
[17] = system: MDA-MB-231; assay: Antiproliferative activity against human MDA-MB-231 cells over expressing RSK2 at 100 uM after 48 hrs by MTT assay; type: functional; conditions: MDA-MB-231, 48 h; outline: as §3
[18] = molecular target: Serine/threonine-protein kinase pim-1 (Homo sapiens) (UniProt P11309); assay: Inhibition of PIM1 at 10 uM; outline: as §1
[19] = molecular target: Vascular endothelial growth factor receptor 2 (Homo sapiens) (UniProt P35968); assay: Inhibition of KDR at 10 uM by ELISA based method; outline: as §2
[20] = molecular target: Epidermal growth factor receptor (Homo sapiens) (UniProt P00533); assay: Inhibition of EGFR at 10 uM by ELISA based method; outline: as §2
[21] = molecular target: Mitogen-activated protein kinase 3 (Homo sapiens) (UniProt P27361); assay: Inhibition of ERK1 at 10 uM; outline: as §1
[22] = molecular target: T1, Ribosomal protein S6 kinase alpha-3; assay: Inhibition of RSK2 at 10 uM; outline: as §4
[23] = molecular target: Tyrosine-protein kinase ABL1 (Homo sapiens) (UniProt P00519); assay: Inhibition of ABL at 10 uM by ELISA based method; outline: as §2
[24] = molecular target: Ribosomal protein S6 kinase alpha-5 (Homo sapiens) (UniProt O75582); assay: Inhibition of MSK1 at 10 uM; outline: as §1
[25] = molecular target: Mast/stem cell growth factor receptor Kit (Homo sapiens) (UniProt P10721); assay: Inhibition of c-Kit at 10 uM by ELISA based method; outline: as §2
[26] = molecular target: RAC-alpha serine/threonine-protein kinase (Homo sapiens) (UniProt P31749); assay: Inhibition of AKT1 at 10 uM; outline: as §1
Sequence of RAC-alpha serine/threonine-protein kinase (Homo sapiens) (P31749 whole entry): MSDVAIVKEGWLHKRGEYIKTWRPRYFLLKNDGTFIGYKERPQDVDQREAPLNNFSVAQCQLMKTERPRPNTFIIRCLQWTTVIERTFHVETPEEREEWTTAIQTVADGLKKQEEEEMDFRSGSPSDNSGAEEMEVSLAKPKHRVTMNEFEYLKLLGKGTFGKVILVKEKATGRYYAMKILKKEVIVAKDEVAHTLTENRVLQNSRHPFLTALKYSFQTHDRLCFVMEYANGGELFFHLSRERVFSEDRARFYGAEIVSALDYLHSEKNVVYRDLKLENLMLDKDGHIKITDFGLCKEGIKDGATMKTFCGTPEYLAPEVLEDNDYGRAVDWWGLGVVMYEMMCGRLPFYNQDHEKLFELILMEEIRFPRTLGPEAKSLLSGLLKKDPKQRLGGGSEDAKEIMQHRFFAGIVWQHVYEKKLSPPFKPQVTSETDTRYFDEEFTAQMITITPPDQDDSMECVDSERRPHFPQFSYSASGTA

[27] = system: MCF7; assay: Antiproliferative activity against human MCF7 cells over expressing RSK2 at 100 uM after 48 hrs by MTT assay; type: functional; conditions: MCF7, 48 h; outline: as §3
[28] = molecular target: Ribosomal protein S6 kinase beta-1 (Homo sapiens) (UniProt P23443); assay: Inhibition of p70S6K at 10 uM; outline: as §1
Sequence of Ribosomal protein S6 kinase beta-1 (Homo sapiens) (P23443 whole entry, looked up): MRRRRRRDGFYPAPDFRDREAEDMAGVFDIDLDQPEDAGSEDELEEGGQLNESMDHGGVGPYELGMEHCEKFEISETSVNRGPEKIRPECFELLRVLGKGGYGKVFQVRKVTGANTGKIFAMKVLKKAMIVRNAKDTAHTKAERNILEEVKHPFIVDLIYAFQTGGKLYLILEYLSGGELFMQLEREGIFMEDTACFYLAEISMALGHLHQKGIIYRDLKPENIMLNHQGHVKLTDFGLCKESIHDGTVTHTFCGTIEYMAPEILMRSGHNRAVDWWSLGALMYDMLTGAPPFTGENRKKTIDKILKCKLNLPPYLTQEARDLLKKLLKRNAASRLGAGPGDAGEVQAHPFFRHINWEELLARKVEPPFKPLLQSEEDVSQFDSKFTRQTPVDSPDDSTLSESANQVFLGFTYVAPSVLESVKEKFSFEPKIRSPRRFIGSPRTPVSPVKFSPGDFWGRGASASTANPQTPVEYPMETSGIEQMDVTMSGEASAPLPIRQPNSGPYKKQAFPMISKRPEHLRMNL

Sequence of Glycogen synthase kinase-3 alpha (Homo sapiens) (P49840 2-483 limits assumed): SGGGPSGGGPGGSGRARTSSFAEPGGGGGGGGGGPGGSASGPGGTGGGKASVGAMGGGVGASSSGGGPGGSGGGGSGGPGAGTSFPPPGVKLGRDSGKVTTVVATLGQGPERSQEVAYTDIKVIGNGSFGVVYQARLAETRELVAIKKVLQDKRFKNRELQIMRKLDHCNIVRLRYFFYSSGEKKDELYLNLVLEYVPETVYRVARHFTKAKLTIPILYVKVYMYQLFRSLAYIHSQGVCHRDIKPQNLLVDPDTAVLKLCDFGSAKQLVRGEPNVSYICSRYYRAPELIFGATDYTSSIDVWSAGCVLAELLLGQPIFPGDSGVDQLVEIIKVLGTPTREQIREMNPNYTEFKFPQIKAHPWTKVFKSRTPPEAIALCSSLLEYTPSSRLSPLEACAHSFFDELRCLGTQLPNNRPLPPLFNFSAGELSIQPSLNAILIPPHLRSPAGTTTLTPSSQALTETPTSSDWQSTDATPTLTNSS

## Oc1ccc(NCn2nnc3ccccc32)cc1
[1]
  inhibition: 29.3%
[2]
  inhibition: 11%
[3]
  inhibition: 38.2%
[4]
  inhibition: 13%
[5]
  inhibition: 2.4%
[6]
  inhibition: 55.2%
[7]
  inhibition at 100 µM: 91.6%
[8]
  inhibition: 10%
[9]
  IC50: 56.2 µM
[10]
  inhibition: 31.3%
[11]
  inhibition: -6.9%
[12]
  IC50: 0.48 µM
[13]
  inhibition: 14.2%
[14]
  inhibition: -5.8%
[15]
  IC50: 14.9 µM
[16]
  IC50: 18 µM
[17]
  inhibition at 100 µM: 98.8%
[18]
  inhibition: 0.7%
[19]
  inhibition: 16.9%
[20]
  inhibition: 32.4%
[21]
  inhibition: 2.8%
[22]
  inhibition: 89.2%
[23]
  inhibition: 8.6%
[24]
  inhibition: 10.1%
[25]
  inhibition: 15.6%
[26]
  inhibition: 8.6%
[27]
  inhibition at 100 µM: 97%
[28]
  inhibition: 6.9%

## O=C(NNc1ccc(C(F)(F)F)cn1)c1ccccc1Cl
[12]
  IC50: 13.2 µM

## O=c1[nH]c(=O)c2ncc(-c3ccc(O)cc3)nc2[nH]1
[12]
  IC50: 14.5 µM

## O=C(O)c1ccc(/N=N/c2ccc(O)c3ncccc23)cc1
[7]
  inhibition at 100 µM: 28.4%
[12]
  IC50: 3.47 µM
[17]
  inhibition at 100 µM: 22.2%
[27]
  inhibition at 100 µM: 36.7%

## Cc1cc(N)cc2[nH]c(-c3ccccc3)nc12
[7]
  inhibition at 100 µM: 32.6%
[12]
  IC50: 1.06 µM
[17]
  inhibition at 100 µM: 45.8%
[27]
  inhibition at 100 µM: 21.3%

## Nc1n[nH]c(N)c1/N=N/c1ccc(S(N)(=O)=O)cc1
[7]
  inhibition at 100 µM: 6.98%
[12]
  IC50: 5.5 µM
[17]
  inhibition at 100 µM: 18.5%
[27]
  inhibition at 100 µM: 32.9%

## O=C(Nc1ccccc1O)c1cnns1
[7]
  inhibition at 100 µM: 43.2%
[9]
  IC50: > 100 µM
[12]
  IC50: 3.03 µM
[15]
  IC50: > 100 µM
[17]
  inhibition at 100 µM: 46.5%
[27]
  inhibition at 100 µM: 32.7%

## Clc1ccc2c(c1)SNC(c1ccccc1)=N2
[7]
  inhibition at 100 µM: 6.5%
[12]
  IC50: 2.88 µM
[17]
  inhibition at 100 µM: 0%
[27]
  inhibition at 100 µM: 3.6%

## Cc1ccc2nc(-c3cc(N)cc(C)c3O)oc2c1
[7]
  inhibition at 100 µM: 44.2%
[9]
  IC50: > 100 µM
[12]
  IC50: 1.38 µM
[15]
  IC50: > 100 µM
[16]
  IC50: > 100 µM
[17]
  inhibition at 100 µM: 54.7%
[27]
  inhibition at 100 µM: 45.1%
